Source: PubChem BioAssay
Compounds with a hit are over-represented: about 1.7% of the library has one in this group of screens.
Runt-SMMHC FRET: blocks binding of human RUNX1 Runt domain to CBFb-SMMHC; Q01196+Q13951; Cerulean-Runt/Venus-CBFb-SMMHC FRET ratio 530/480, 1 h; inhibition, % at 20 µM; actives 0.74% (n = 220,000); AID 1434;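 active means mean inhibition across duplicate retests at 20 µM reaching about 50%, limit read from the data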;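 further: inhibitors lower the FRET ratio by blocking Runt binding to CBFb-SMMHC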
Target sequence (Q01196 whole entry, looked up, the tested form may be a part): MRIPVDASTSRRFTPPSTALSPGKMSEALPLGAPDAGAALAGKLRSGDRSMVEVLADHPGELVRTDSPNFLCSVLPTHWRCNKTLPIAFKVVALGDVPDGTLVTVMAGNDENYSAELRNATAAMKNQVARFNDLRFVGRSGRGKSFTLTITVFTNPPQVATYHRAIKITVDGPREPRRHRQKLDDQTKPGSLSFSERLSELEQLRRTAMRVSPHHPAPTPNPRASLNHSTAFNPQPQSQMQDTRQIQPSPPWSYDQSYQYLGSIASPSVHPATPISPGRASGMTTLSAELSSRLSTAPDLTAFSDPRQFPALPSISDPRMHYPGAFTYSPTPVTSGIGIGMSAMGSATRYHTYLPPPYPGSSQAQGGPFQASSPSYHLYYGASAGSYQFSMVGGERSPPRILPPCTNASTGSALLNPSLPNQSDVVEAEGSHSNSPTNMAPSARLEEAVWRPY
Target sequence (Q13951 whole entry, looked up, the tested form may be a part): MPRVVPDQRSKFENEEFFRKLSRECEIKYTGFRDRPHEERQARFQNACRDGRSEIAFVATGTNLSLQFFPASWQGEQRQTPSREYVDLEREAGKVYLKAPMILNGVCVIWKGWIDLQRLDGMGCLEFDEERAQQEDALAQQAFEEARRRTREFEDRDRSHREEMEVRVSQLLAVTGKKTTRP
Vif imaging: HIV Vif inhibition. HEK293T cells, Vif self-association by quenched fluorescence, imaging, 24 h. inhibition, % at 7.49 µM. actives 0.35% (n = 340,000); in the data active means inhibition above about 50%, passing the limit was not always enough; inconclusive means no clear call, values can overlap the other calls; inactive means below about 31%
Runt-CBFb FRET: inhibitors of human RUNX1 Runt domain binding to CBFb | Q01196+Q13951 | Cerulean-Runt/Venus-CBFb FRET ratio 530/480, 1 h | inhibition, % at 20 µM | actives 0.46% (n = 220,000) | AID 1496;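 active means inhibition over about 50% at 20 µM in the single-dose screen, limit read from the data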
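test system = Cerulean-tagged RUNX1 Runt domain (FRET donor) fusion protein | reagent = Venus-CBFb binding partner, 100 nM | incubation = protein complex preformed 1 h, compound exposure 1 h, room temperature, dark | detection = FRET fluorescence | read-out basis = loss of energy transfer signal | controls = 5 µM unlabeled CBFb as full-inhibition high control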
Rce1 inhib: yeast Ras-converting enzyme inhibition | Q03530 | yeast membranes, quenched prenylated peptide cleavage fluorescence | calls only | actives 0.27% (n = 290,000) | AID 2563;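 active means fall in fluorescence gain of 50% or more versus controls, with final raw signal at or below 3038400; inconclusive means same 50% fall but final raw signal above 3038400; inactive means fall in fluorescence gain under 50%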
RanGTP-Impb inh: inhibitors of RanGTP-importin-beta interaction, primary screen, biochemical, FRET, CFP-Ran, YFP-importin-beta, homogeneous; cell-free CFP-Ran/YFP-importin-beta FRET ratio; inhibition, % (concentration not given with the values); actives 1.1% (n = 300,000);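 active means more than half of the replicate wells show a fall in the fluorescence ratio signal beyond about 16%, limit read from the data, passing the limit was not always enough; inconclusive means exactly half of the replicate wells pass the set limit; inactive means fewer than half of replicates pass the limit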
A number is an active result.

Screening CN(C(=O)c1cccs1)C1(C)CCS(=O)(=O)C1 (stereo unspecified) returned Vif imaging inactive, Rce1 inhib inactive and RanGTP-Impb inh inactive.
For Fc1ccc(-c2ncc3ccccn23)cc1 the results were Runt-SMMHC FRET inactive, Vif imaging inactive, Runt-CBFb FRET inactive, Rce1 inhib inactive and RanGTP-Impb inh inactive.
`CCN(CCCNC(=O)C1CCC(=O)N1Cc1ccc(C)cc1)c1cccc(C)c1` (stereo unspecified) gave Runt-SMMHC FRET inactive, Vif imaging 51, Runt-CBFb FRET inactive, Rce1 inhib inactive and RanGTP-Impb inh inactive.
For Cc1oc(/N=C/c2ccc(O)cc2O)c(C#N)c1C the results were Runt-SMMHC FRET 90, Vif imaging inactive, Runt-CBFb FRET 78, Rce1 inhib inactive and RanGTP-Impb inh 82.
For Oc1nc(Nc2cccc(Cl)c2)sc1/C=C1\C=Nc2ccccc21 the results were Runt-SMMHC FRET inactive, Vif imaging inactive, Runt-CBFb FRET inactive, Rce1 inhib inactive and RanGTP-Impb inh inactive.
For Cc1ccc(Cc2cnc(NC(=O)/C(C#N)=C/c3ccc(-c4ccc([N+](=O)[O-])cc4)o3)s2)cc1 the results were Runt-SMMHC FRET inactive, Vif imaging 89.0, Runt-CBFb FRET inactive, Rce1 inhib inactive and RanGTP-Impb inh inactive.
Cn1c(Cl)c(/C=N/OC(=O)C(C)(C)C)c2ccccc21 was read as Runt-SMMHC FRET inactive, Vif imaging inactive, Runt-CBFb FRET inactive, Rce1 inhib inactive and RanGTP-Impb inh inactive.
COc1ccc(N(CC(=O)Nc2cc(Cl)ccc2OC)C2=NC3CS(=O)(=O)CC3S2)cc1 (stereo unspecified) was read as Rce1 inhib inactive and RanGTP-Impb inh inactive.
`COc1ccc2nc(C)c(C(N)=O)cc2c1` gave Runt-SMMHC FRET inactive, Vif imaging inactive, Runt-CBFb FRET inactive, Rce1 inhib inactive and RanGTP-Impb inh inconclusive.
Screening CC(C)c1ccc(NC(=O)[C@H](NC(=O)[C@@H]2Cc3ccccc3CN2)c2ccccc2)cc1 returned Vif imaging inactive, Rce1 inhib inactive and RanGTP-Impb inh inactive.
For O=C(C[n+]1cccc2ccccc21)c1ccccc1 the results were Runt-SMMHC FRET inactive, Vif imaging inactive, Runt-CBFb FRET inactive, Rce1 inhib inactive and RanGTP-Impb inh inactive.
For CC(C)N1CCc2c(sc(NC(=O)CN3C(=O)c4ccccc4C3=O)c2C(N)=O)C1 the results were Runt-SMMHC FRET 129.1, Vif imaging inactive, Runt-CBFb FRET 98.3, Rce1 inhib inactive and RanGTP-Impb inh 142.3.
`N#CCCn1c(-c2nonc2NC(=O)c2ccccc2Cl)nc2ccccc21` gave Runt-SMMHC FRET inactive, Vif imaging inactive, Runt-CBFb FRET inactive, Rce1 inhib inactive and RanGTP-Impb inh inactive.
CCn1cc(C(=O)NCCc2ccc(OC)cc2)c(=O)c2ccc(C)nc21 was read as Vif imaging inactive, Rce1 inhib inactive and RanGTP-Impb inh inactive.
N/C(Cc1ccc([N+](=O)[O-])cc1)=N\OC(=O)c1ccc2ccccc2c1 was read as Runt-SMMHC FRET inactive, Vif imaging inactive, Runt-CBFb FRET inactive, Rce1 inhib active and RanGTP-Impb inh inactive.
COc1ccc(CNC(=O)/C=C/[C@H]2O[C@@H](n3ccc(=O)[nH]c3=O)[C@H](O)[C@@H]2O)cc1 was read as Vif imaging inactive.
Screening Cc1nnc2ccc(-c3ccc(NS(=O)(=O)c4ccccc4[N+](=O)[O-])cc3)nn12 returned Vif imaging 76.
O=C(c1ccc(Br)cc1)c1cc([N+](=O)[O-])ccc1N1CCCCC1 was read as Runt-SMMHC FRET inactive, Vif imaging 62.8, Rce1 inhib inactive and RanGTP-Impb inh inactive.
COc1ccc(-n2nnnc2SCC(=O)N2CCOCC2)cc1 was read as Runt-SMMHC FRET inactive, Vif imaging inactive, Runt-CBFb FRET inactive, Rce1 inhib inconclusive and RanGTP-Impb inh inactive.
Cc1ccc(C(=O)NC2CCN(CC(=O)Nc3cccc([N+](=O)[O-])c3)CC2)cc1 was read as Runt-SMMHC FRET inactive, Vif imaging inactive, Runt-CBFb FRET inactive, Rce1 inhib inactive and RanGTP-Impb inh inactive.
Screening C=CCCCOc1ccc(C(=O)O)cc1 returned Runt-SMMHC FRET inactive, Vif imaging 58, Runt-CBFb FRET inactive and Rce1 inhib inactive.
CN(C(=O)COC(=O)Cc1c(F)cccc1Cl)c1c(N)n(Cc2ccccc2)c(=O)[nH]c1=O was read as Vif imaging inactive.
For Cc1cccc2cc3c(NC(=O)C(C)(C)C)nn(CC(C)C)c3nc12 the results were Rce1 inhib inactive and RanGTP-Impb inh 80.
Screening CC(=O)N1CCc2c(sc(NC(=O)CN3C(=O)CCC3=O)c2C(N)=O)C1 returned Runt-SMMHC FRET inactive, Vif imaging inactive, Runt-CBFb FRET inactive, Rce1 inhib inactive and RanGTP-Impb inh 23.
`CCn1c(C)cc2c(c1=O)C(c1ccccc1Br)C(C#N)=C(N)O2` (stereo unspecified) gave Runt-SMMHC FRET inactive, Vif imaging inactive, Runt-CBFb FRET inactive, Rce1 inhib inactive and RanGTP-Impb inh 48.
Screening O=c1[nH]c2ccccc2nc1/C=C/c1ccccc1 returned Runt-SMMHC FRET 88, Vif imaging inactive, Runt-CBFb FRET inactive, Rce1 inhib inactive and RanGTP-Impb inh 61.
`COc1ccccc1NC(=O)c1ccc(NC(=O)c2ccc(=O)[nH]c2)cc1` gave Vif imaging inactive.
For CCCn1c(=NC(=O)c2ccncc2)c(C#N)cc2c(=O)n3cccc(C)c3nc21 the results were Vif imaging inactive.
Screening CN1CCc2c(sc(NC(=O)CS(=O)(=O)c3ccc(F)cc3)c2C(N)=O)C1 returned Vif imaging inactive, Rce1 inhib inactive and RanGTP-Impb inh 163.
`O=C(COC(=O)c1ccc(Cl)cc1O)NCCN1C(=O)CSC1=O` gave Runt-SMMHC FRET inactive, Vif imaging inactive, Runt-CBFb FRET inactive, Rce1 inhib inactive and RanGTP-Impb inh inactive.
Screening COc1ccc(-c2cc(C(=O)Nc3ccc4c(c3)OCO4)no2)cc1 returned Vif imaging 53, Rce1 inhib inactive and RanGTP-Impb inh inactive.
For COc1ccc(-c2cc3nc(C)cc(NCCO)n3n2)cc1 the results were Runt-SMMHC FRET inactive, Vif imaging inactive, Runt-CBFb FRET inactive, Rce1 inhib inactive and RanGTP-Impb inh inactive.
Screening CC(C)N1CCc2c(sc(NC(=O)CCS(=O)(=O)c3ccccc3)c2C(N)=O)C1 returned Vif imaging inactive, Rce1 inhib inactive and RanGTP-Impb inh 152.6.
Screening C[C@@H]1CN([C@H](C)CO)S(=O)(=O)c2ccc(C3=CCCCC3)cc2O[C@H]1CN(C)C(=O)Cc1cccnc1 returned Vif imaging inactive.
CCC(=O)N1CCC1(C)C(=O)Nc1cccc2cccnc12 (stereo unspecified) was read as Vif imaging inactive.
Screening O=S(=O)(O)c1cccc2c(N=Nc3ccc(O)c4ncccc34)cccc12 returned Vif imaging inactive, Rce1 inhib inactive and RanGTP-Impb inh 16.2.
`CC(=O)c1cccc2c1OC(C)C(=O)N2Cc1ccc(Cl)cc1` (stereo unspecified) gave Vif imaging inactive.
